In ChEMBL document CHEMBL1156983, “Modulation of cell surface expression of nonactivated cholecystokinin receptors using bivalent ligand-induced internalization” (J Med Chem, 2010):
Activity calls are given as the source filed them. No cut-off for these calls is given here.

What was measured:
Format in all cases: cell-based
[1] = biological target: Mu-type opioid receptor (Homo sapiens) (UniProt P35372); assay: Induction of receptor internalization in YFP-tagged mu opioid receptor expressed in CHO cells
Sequence of Mu-type opioid receptor (Homo sapiens) (P35372 whole entry): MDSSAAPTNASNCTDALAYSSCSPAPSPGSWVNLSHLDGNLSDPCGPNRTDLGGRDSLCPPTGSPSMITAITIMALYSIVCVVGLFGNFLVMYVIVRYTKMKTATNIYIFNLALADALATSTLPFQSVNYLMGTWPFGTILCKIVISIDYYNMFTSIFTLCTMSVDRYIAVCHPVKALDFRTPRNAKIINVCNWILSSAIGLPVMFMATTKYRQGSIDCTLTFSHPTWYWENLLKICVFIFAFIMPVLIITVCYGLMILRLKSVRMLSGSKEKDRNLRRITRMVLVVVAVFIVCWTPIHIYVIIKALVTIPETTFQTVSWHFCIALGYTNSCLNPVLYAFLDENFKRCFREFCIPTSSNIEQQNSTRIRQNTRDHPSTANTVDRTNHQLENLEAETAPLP
In short: (§1)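 CHO cells stably expressing YFP-tagged MOP or YFP-tagged CCK2 receptor on coverslips, washed in PBS with 0.08 mM CaCl2 and 0.1 mM MgCl2. Incubated with 100 nM ligand at 4 °C for 90 min, washed with ice-cold PBS, then warmed in 37 °C PBS for various times. Fixed with 2% paraformaldehyde; YFP localization imaged by epifluorescence.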

[2] = biological target: T1, Gastrin/cholecystokinin type B receptor (Homo sapiens) (UniProt P32239); assay: Induction of receptor internalization in YFP-tagged CCK2 receptor expressed in CHO cells; in short: as §1
T1 sequence (whole entry): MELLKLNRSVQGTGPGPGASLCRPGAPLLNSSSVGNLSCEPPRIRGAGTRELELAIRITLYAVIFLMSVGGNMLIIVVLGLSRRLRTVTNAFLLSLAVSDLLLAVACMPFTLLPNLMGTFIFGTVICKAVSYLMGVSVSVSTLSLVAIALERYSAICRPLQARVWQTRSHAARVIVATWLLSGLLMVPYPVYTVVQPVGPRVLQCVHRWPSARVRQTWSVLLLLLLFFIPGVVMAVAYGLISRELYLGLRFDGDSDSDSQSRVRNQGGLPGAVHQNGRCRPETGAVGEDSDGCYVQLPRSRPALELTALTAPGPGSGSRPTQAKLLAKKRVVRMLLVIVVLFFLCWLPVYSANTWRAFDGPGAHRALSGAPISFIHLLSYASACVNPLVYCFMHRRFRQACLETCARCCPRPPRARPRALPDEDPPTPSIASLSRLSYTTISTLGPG

[3] = biological target: Mu-type opioid receptor (Homo sapiens) (UniProt P35372); assay: Induction of receptor internalization in YC-tagged mu opioid receptor expressed in CHO cells after 90 mins
In short: (§2)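 CHO cells stably coexpressing YN-tagged CCK2 and YC-tagged MOP receptors on coverslips, washed with PBS containing 0.08 mM CaCl2 and 0.1 mM MgCl2. Incubated with 100 nM ligand at 4 °C for 90 min, washed with ice-cold PBS, then moved to prewarmed 37 °C PBS for various times. Fixed in 2% paraformaldehyde; reconstituted YFP fluorescence imaged by epifluorescence microscopy.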

[4] = biological target: T1, Gastrin/cholecystokinin type B receptor (Homo sapiens); assay: Induction of receptor internalization in YN-tagged CCK2 receptor expressed in CHO cells at 4 degC; in short: as §2
[5] = biological target: Mu-type opioid receptor (Homo sapiens) (UniProt P35372); assay: Induction of receptor internalization in YC-tagged mu opioid receptor expressed in CHO cells at 4 degC; details: TDE = time-dependent effect; in short: as §2
[6] = biological target: T1, Gastrin/cholecystokinin type B receptor (Homo sapiens); assay: Induction of receptor internalization in YN-tagged CCK2 receptor expressed in CHO cells after 90 mins; in short: as §2

## C[C@@H](NC(=O)[C@@H](N)Cc1ccc(O)cc1)C(=O)NCC(=O)N(C)[C@@H](Cc1ccccc1)C(=O)NCCO
[1]; TDE = time-dependent effect
  Activity: tde

## Cc1cccc(NC(=O)N[C@@H]2N=C(c3ccccc3)c3ccccc3N(C)C2=O)c1
[2]
  Activity: inactive

## CNC(=O)COCC(=O)NCCCCNC(=O)COCC(=O)N[C@H]1CC[C@@]2(O)C3Cc4ccc(O)c5c4[C@@]2(CCN3C)[C@H]1O5
[3]
  Activity: inactive
[1]
  Activity: Active

## CN1C(=O)[C@H](NC(=O)Nc2cccc(OCCNC(=O)COCC(=O)NCCNC(=O)COCC(=O)N[C@H]3CC[C@@]4(O)C5Cc6ccc(O)c7c6[C@@]4(CCN5)[C@H]3O7)c2)N=C(c2ccccc2)c2ccccc21
[3]
  Activity: Active
[4]
  Activity: Active
[5]
  Activity: tde
[6]
  Activity: Active

## CN1C(=O)[C@H](NC(=O)Nc2cccc(OCCNC(=O)COCC(=O)NNC(=O)COCC(=O)N[C@H]3CC[C@@]4(O)C5Cc6ccc(O)c7c6[C@@]4(CCN5)[C@H]3O7)c2)N=C(c2ccccc2)c2ccccc21
[3]
  Activity: Active
[4]
  Activity: Active
[5]
  Activity: tde
[6]
  Activity: Active

## CN1C(=O)[C@H](NC(=O)Nc2cccc(OCCNC(=O)COCC(=O)NCCCCCCNC(=O)COCC(=O)N[C@H]3CC[C@@]4(O)C5Cc6ccc(O)c7c6[C@@]4(CCN5)[C@H]3O7)c2)N=C(c2ccccc2)c2ccccc21
[3]
  Activity: Active
[4]
  Activity: Active
[5]
  Activity: tde
[6]
  Activity: Active

## CNC(=O)COCC(=O)NCCCCCCNC(=O)COCC(=O)NCCOc1cccc(NC(=O)N[C@@H]2N=C(c3ccccc3)c3ccccc3N(C)C2=O)c1
[3]
  Activity: inactive
[2]
  Activity: Active

## CN1C(=O)[C@H](NC(=O)Nc2cccc(OCCNC(=O)COCC(=O)N[C@H]3CC[C@@]4(O)C5Cc6ccc(O)c7c6[C@@]4(CCN5)[C@H]3O7)c2)N=C(c2ccccc2)c2ccccc21
[3]
  Activity: inactive
